Like-named read-outs stand apart in the source and are kept apart here.
Experiments:
SNAP-mGluR3 [1] = molecular target: T1, SNAP-mGluR3 (Rattus norvegicus, UniProt P31422); assay: GIRK current, whole-cell patch clamp; assay type: cell-based; conditions: GIRK1-F137S co-expressed
SNAP-mGluR3 [2] = molecular target: T1, SNAP-mGluR3; assay: GIRK current, whole-cell patch clamp; assay type: cell-based
Summary of the method: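 Cells grown in DMEM with 10% FBS at 37 °C/5% CO2, seeded on poly-L-lysine-coated glass coverslips, and co-transfected (Lipofectamine 2000) with receptor, GIRK1-F137S homotetramer and tdTomato. Medium was switched at 6 h to 5 µM LY341495. Whole-cell voltage clamp at −60 mV 24–36 h post-transfection. Log EC50 of point mutants versus WT compared by extra sum-of-squares F-test.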

T1 sequence (P31422 23-879): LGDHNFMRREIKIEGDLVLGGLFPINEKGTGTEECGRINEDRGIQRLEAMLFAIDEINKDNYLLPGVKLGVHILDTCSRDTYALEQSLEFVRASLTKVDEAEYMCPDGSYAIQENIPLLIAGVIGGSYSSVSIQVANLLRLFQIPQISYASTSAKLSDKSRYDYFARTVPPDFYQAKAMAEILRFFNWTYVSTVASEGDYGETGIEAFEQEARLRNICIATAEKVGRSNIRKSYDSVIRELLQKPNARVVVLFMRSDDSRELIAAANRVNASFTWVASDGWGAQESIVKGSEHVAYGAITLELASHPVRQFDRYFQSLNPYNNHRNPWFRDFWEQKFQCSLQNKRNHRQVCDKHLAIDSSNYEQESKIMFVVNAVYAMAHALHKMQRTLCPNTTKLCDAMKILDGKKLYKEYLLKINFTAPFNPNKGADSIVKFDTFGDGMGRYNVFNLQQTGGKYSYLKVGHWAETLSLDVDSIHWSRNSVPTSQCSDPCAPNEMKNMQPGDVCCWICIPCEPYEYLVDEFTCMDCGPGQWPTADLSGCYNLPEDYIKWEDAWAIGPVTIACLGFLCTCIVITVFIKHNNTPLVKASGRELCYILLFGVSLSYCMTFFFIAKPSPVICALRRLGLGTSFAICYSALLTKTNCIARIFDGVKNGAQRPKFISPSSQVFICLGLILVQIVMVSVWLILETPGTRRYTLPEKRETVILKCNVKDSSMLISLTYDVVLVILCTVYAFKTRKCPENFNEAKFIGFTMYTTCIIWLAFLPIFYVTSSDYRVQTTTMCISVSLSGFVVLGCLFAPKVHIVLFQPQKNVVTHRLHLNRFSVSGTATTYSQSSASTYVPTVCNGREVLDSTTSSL

Compound | EC50 (SNAP-mGluR3 [1]; orthosteric agonist) | other results
N[C@H](C(=O)O)C1[C@@H](C(=O)O)[C@@H]1C(=O)O (stereo partly shown) [DCG-IV] |  | EC50 (SNAP-mGluR3 [1]; orthosteric partial agonist): All three agonists produced dose-dependent, reversible GIRK currents
N[C@@]1(C(=O)O)CO[C@H]2[C@H](C(=O)O)[C@H]21 [LY379268] | All three agonists produced dose-dependent, reversible GIRK currents | 
COc1ccc(C(=O)O)cc1OC[C@H](C)COc1ccc(C(=O)CC(C)(C)C)c(O)c1C [VU6023326, (R)−3-(3-(4-(3,3-dimethylbutanoyl)−3-hydroxy-2-methylphenoxy)−2-methyl-propoxy)−4-methoxybenzoic acid] |  | EC50 (SNAP-mGluR3 [2]): 7.94 nM
N[C@@H](CCC(=O)O)C(=O)O [glutamate] | All three agonists produced dose-dependent, reversible GIRK currents | 
